ChEMBL document CHEMBL1649225, “Artemisone and artemiside control acute and reactivated toxoplasmosis in a murine model” (Antimicrob Agents Chemother, 2009)
Activity calls are given as the source filed them. No cut-off for these calls is given here.

Legend:
Toxoplasma gondii [1] = test: Antiparasitic activity against Toxoplasma gondii RH infected in human foreskin fibroblasts monolayer after 72 hrs by bacterial beta-galactosidase reporter gene assay; type: functional, organism-based
Outline: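 RH clone 2F expressing bacterial β-galactosidase, grown as tachyzoites in HFF monolayers in DMEM with 10% FBS. Compounds from DMSO stocks stored at −80°C in single-use aliquots. Tested at 0.010–1.0 μM for 72 h at 37°C. Medium then removed and β-galactosidase activity read at 570 nm.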

HFF = test: Cytotoxicity against HFF; type: cell-based; conditions: human
[2] = Partition coefficient, log P of the compound; type: physicochemical; conditions: octanol/water
Toxoplasma gondii [3] = test: Antiparasitic activity against Toxoplasma gondii PRU-Luc-GFP type 2 infected in CD1 mouse acute toxoplasmosis model assessed as mouse survival at 10 mg/kg, sc administered once daily for 8 days measured after 25 days post-infection; type: functional; conditions: PRU-Luc-GFP type 2, sc, route subcutaneous
Outline: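 Female CD1 outbred mice, 8–10 weeks old, infected i.p. with 10⁶ PRU-Luc-GFP type II tachyzoites in 0.2 ml PBS. Compounds given s.c. at 10 mg/kg daily for 8 days. Survival followed for 25 days; three experiments combined, n = 3 or 4 per group.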

Toxoplasma gondii [4] = test: (§1) Antiparasitic activity against Toxoplasma gondii PRU-Luc-GFP type 2 infected in 400 mg/kg sulfadiazine-pretreated INFgamma-deficient C57BL/6 mouse reactivated toxoplasmosis model assessed as mouse survival at 10 mg/kg, sc at once daily for 8 days administered 2 days after sulfadiazine discontinuation measured on day 18 post infection after compound withdrawal; type: functional, organism-based
Outline: (§2)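 Female IFN-γ−/− mice on C57BL/6 background, 8–10 weeks old, kept specific pathogen-free. Infected orally with 20 PRU-Luc-GFP tissue cysts taken from brains of chronically infected wild-type mice. Sulfadiazine in drinking water for 3 weeks from day 2. Compounds given s.c. at 10 mg/kg daily for 8 days, starting 2 days after sulfadiazine stopped. Survival monitored; three experiments combined, n = 3–5 per group.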

Toxoplasma gondii [5] = test: (§3) Antiparasitic activity against Toxoplasma gondii PRU-Luc-GFP type 2 infected in CD1 mouse acute toxoplasmosis model assessed as decrease in parasite burden at 10 mg/kg, sc administered once daily for 8 days measured after 25 days post-infection by luciferase reporter gene based assay; type: functional, organism-based; set-up: dose 10 mg/kg
Outline: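 Female CD1 mice, 8–10 weeks old, infected i.p. with 10⁶ PRU-Luc-GFP tachyzoites. Dosed s.c. at 10 mg/kg daily for 8 days. Imaged every 2 days over 25 days under mild isoflurane anesthesia after i.p. firefly luciferin D at […]. Output in relative light units as a relative index of infection severity. Four repeats, n = 3 or 4 per group; one representative experiment shown.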

Toxoplasma gondii [6] = test: as §1, with “discontinuation” for “discontinuation measured on day 18 post infection after compound withdrawal”; type: functional; outline: as §2
Toxoplasma gondii [7] = test: as §1, with “25” for “18”; type: functional, organism-based; outline: as §2
Toxoplasma gondii [8] = test: as §3, with “parasite-induced cyst formation in mouse brain” for “parasite burden”; type: functional, organism-based; set-up: dose 10 mg/kg
Outline: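 Female CD1 mice, 8–10 weeks old, infected i.p. with 10⁶ PRU-Luc-GFP tachyzoites and dosed s.c. at 10 mg/kg daily for 8 days. At 25 days post-infection, brains were homogenized in 1.0 ml PBS, pH 7.2. Cysts counted by bright-field or phase-contrast microscopy at ×40 in four 20-μl aliquots and total cysts per brain estimated. Three experiments combined, n = 2 per group.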

[9] = Partition coefficient, log P of the compound at pH 2; type: physicochemical; conditions: octanol/water

SMILES | EC50 (Toxoplasma gondii [1]) | EC90 (Toxoplasma gondii [1]) | Activity (HFF) | logP [2] | survival at 10 mg/kg (Toxoplasma gondii [3]) | Activity (Toxoplasma gondii [4]) | Activity (Toxoplasma gondii [5]) | Survival (Toxoplasma gondii [6]) | Activity (Toxoplasma gondii [7]) | Activity (Toxoplasma gondii [8]) | logP [9]
C[C@H]1[C@H](NS(N)(=O)=O)O[C@@H]2O[C@@]3(C)CC[C@H]4[C@H](C)CC[C@@H]1[C@@]24OO3 | 158 nM | 235 nM | Non-toxic | 3.36 | – | – | – | – | – | – | –
C[C@@H]1CC[C@H]2[C@@H](C)C(c3ccc(F)cc3)O[C@@H]3O[C@@]4(C)CC[C@@H]1[C@]32OO4 (some centres not stated) | 182 nM | 271 nM | Non-toxic | 5.18 | – | – | – | – | – | – | –
C[C@H]1[C@H](N2CCN(Cc3ccccc3)CC2)O[C@@H]2O[C@@]3(C)CC[C@H]4[C@H](C)CC[C@@H]1[C@@]24OO3 | 213 nM | 339 nM | Non-toxic | 5.62 | – | – | – | – | – | – | –
C[C@H]1[C@H](N2CCN(c3ncccn3)CC2)O[C@@H]2O[C@@]3(C)CC[C@H]4[C@H](C)CC[C@@H]1[C@@]24OO3 | 156 nM | 263 nM | Non-toxic | 4.78 | – | – | – | – | – | – | –
C[C@H]1[C@H](N2CCS(=O)(=O)CC2)O[C@@H]2O[C@@]3(C)CC[C@H]4[C@H](C)CC[C@@H]1[C@@]24OO3 [ARTEMIFONE] | 120 nM | 176 nM | Non-toxic | 2.49 | 50% | inactive | Active | 60% | inactive | – | –
C[C@H]1[C@H](N2CCSCC2)O[C@@H]2O[C@@]3(C)CC[C@H]4[C@H](C)CC[C@@H]1[C@@]24OO3 [ARTEMISIDE] | 108 nM | 167 nM | Non-toxic | 4.97 | 60% | inactive | Active | 80% | inactive | Active | –
C[C@@H]1CC[C@H]2[C@@H](C)C(=O)O[C@@H]3O[C@@]4(C)CC[C@@H]1[C@]32OO4 [ARTEMISININ] | – | – | – | 2.94 | – | – | inactive | – | – | inactive | –
C[C@H]1[C@H](OC(=O)CCC(=O)O)O[C@@H]2O[C@@]3(C)CC[C@H]4[C@H](C)CC[C@@H]1[C@@]24OO3 [ARTESUNATE] | 213 nM | 368 nM | Non-toxic | – | – | – | – | – | – | – | 2.77
